Activity calls are given as the source filed them. The calls are words filed in the database; no cut-off is given here.
What was measured:
NCI-H2228 [1] = test: Induction of apoptosis in human NCI-H2228 cells assessed as early apoptotic cells at 50 nM measured after 24 hrs by Annexin V-FITC/PI staining based flow cytometry assay (reference value: 2.18%); format: functional
Summary of the method: (§1)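 After 24 h or 48 h exposure (5, 25, 50 nM; DMSO 0.01% control), NCI-H2228 cells were harvested, double-stained with Annexin V-FITC and PI and run on flow cytometry. Stage percentages quantified by software; three experiments, representative shown.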

NCI-H2228 [2] = test: Induction of apoptosis in human NCI-H2228 cells assessed as viable cells at 25 nM measured after 48 hrs by Annexin V-FITC/PI staining based flow cytometry assay (reference value: 95.3%); format: functional; conditions: read-out: Activity; summary of the method: as §1
NCI-H2228 [3] = test: Induction of apoptosis in human NCI-H2228 cells assessed as viable cells at 25 nM measured after 24 hrs by Annexin V-FITC/PI staining based flow cytometry assay (reference value: 95.6%); format: functional; conditions: read-out: Activity; summary of the method: as §1
NCI-H2228 [4] = test: Induction of apoptosis in human NCI-H2228 cells assessed as nuclear fragmentation at 5 to 50 nM measured after 48 hrs by Hoechst 33342 staining based flourescence microscopy method; format: functional, cell-based; conditions: dose 5-50 nM
Summary of the method: (§2)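 Nuclear morphology: NCI-H2228 cells treated 48 h at 5, 25 and 50 nM, stained with Hoechst 33342, imaged on an inverted fluorescence microscope. Performed three times, representative images shown.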

NCI-H2228 [5] = test: Induction of apoptosis in human NCI-H2228 cells assessed as viable cells at 50 nM measured after 24 hrs by Annexin V-FITC/PI staining based flow cytometry assay (reference value: 95.6%); format: functional; conditions: read-out: Activity; summary of the method: as §1
NCI-H2228 [6] = test: Induction of apoptosis in human NCI-H2228 cells assessed as viable cells at 50 nM measured after 48 hrs by Annexin V-FITC/PI staining based flow cytometry assay (reference value: 95.3%); format: functional; conditions: read-out: Activity; summary of the method: as §1
NCI-H2228 [7] = test: Induction of apoptosis in human NCI-H2228 cells assessed as necrotic cells at 25 nM measured after 24 hrs by Annexin V-FITC/PI staining based flow cytometry assay (reference value: 0.21%); format: functional; summary of the method: as §1
NCI-H2228 [8] = test: Induction of apoptosis in human NCI-H2228 cells assessed as early apoptotic cells at 5 nM measured after 24 hrs by Annexin V-FITC/PI staining based flow cytometry assay (reference value: 2.18%); format: functional; summary of the method: as §1
NCI-H2228 [9] = test: Cell cycle arrest in human NCI-H2228 cells assessed as downregulation of Cyclin D1 protein expression at 20 nM measured after 12 to 48 hrs by western blot assay; format: functional, cell-based; conditions: time 12-48 hrs
Summary of the method: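 Western blot of cell-cycle regulatory proteins in NCI-H2228 cells held at 20 nM for 0, 12, 24 or 48 h. Performed three times, representative blot shown.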

NCI-H2228 [10] = test: Induction of apoptosis in human NCI-H2228 cells assessed as early apoptotic cells at 5 nM measured after 48 hrs by Annexin V-FITC/PI staining based flow cytometry assay (reference value: 1.58%); format: functional; summary of the method: as §1
NCI-H2228 [11] = test: Induction of apoptosis in human NCI-H2228 cells assessed as necrotic cells at 25 nM measured after 48 hrs by Annexin V-FITC/PI staining based flow cytometry assay (reference value: 2.88%); format: functional; summary of the method: as §1
NCI-H2228 [12] = test: Induction of apoptosis in human NCI-H2228 cells assessed as viable cells at 5 nM measured after 24 hrs by Annexin V-FITC.PI staining based flow cytometry assay (reference value: 95.6%); format: functional; conditions: read-out: Activity; summary of the method: as §1
NCI-H2228 [13] = test: Cell cycle arrest in human NCI-H2228 cells assessed as accumulation of cells in G1 phase at 20 nM measured after 24 hrs by PI staining based flow cytometry method (reference value: 67.77%); format: functional
Summary of the method: (§3)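 NCI-H2228 cells exposed to 20 nM for 0, 12, 24 or 48 h, stained with PI and analysed by flow cytometry for G0/G1, S and G2/M fractions. Phase percentages quantified by analysis software; three independent experiments, representative run shown.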

NCI-H2228 [14] = test: Induction of apoptosis in human NCI-H2228 cells assessed as late apoptotic cells at 50 nM measured after 48 hrs by Annexin V-FITC/PI staining based flow cytometry assay (reference value: 0.23%); format: functional; summary of the method: as §1
NCI-H2228 [15] = test: Induction of apoptosis in human NCI-H2228 cells assessed as viable cells at 5 nM measured after 48 hrs by Annexin V-FITC/PI staining based flow cytometry assay (reference value: 95.3%); format: functional; conditions: read-out: Activity; summary of the method: as §1
BaF3 = test: Antiproliferative activity against mouse BaF3 cells overexpressing ALK assessed as inhibition of cell proliferation measured by CCK8 assay; format: functional, cell-based
Summary of the method: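 Cell proliferation inhibition; IC50 given as mean ± SD of three independent experiments.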

NCI-H2228 [16] = test: Cell cycle arrest in human NCI-H2228 cells assessed as accumulation of cells in S phase at 20 nM measured after 12 hrs by PI staining based flow cytometry method (reference value: 30%); format: functional; summary of the method: as §3
NCI-H2228 [17] = test: Induction of apoptosis in human NCI-H2228 cells assessed as nuclear pyknosis at 5 to 50 nM measured after 48 hrs by Hoechst 33342 staining based flourescence microscopy method; format: functional, cell-based; conditions: dose 5-50 nM; summary of the method: as §2
NCI-H2228 [18] = test: Induction of apoptosis in human NCI-H2228 cells assessed as late apoptotic cells at 25 nM measured after 48 hrs by Annexin V-FITC/PI staining based flow cytometry assay (reference value: 0.23%); format: functional; summary of the method: as §1
NCI-H2228 [19] = test: Induction of apoptosis in human NCI-H2228 cells assessed as late apoptotic cells at 5 nM measured after 24 hrs by Annexin V-FITC/PI staining based flow cytometry assay (reference value: 2.02%); format: functional; summary of the method: as §1

SMILES: CCC(=O)Nc1cc(Nc2ncc(Cl)c(Nc3ccc(F)cc3[S+]([O-])CC)n2)c(OC)cc1N1CCN(C)CC1 (stereo not given)
- Activity (NCI-H2228 [1]): 18.3%
- viability at 0.025 µM (NCI-H2228 [2]): 42.8%
- viability at 0.025 µM (NCI-H2228 [3]): 76.3%
- Activity (NCI-H2228 [4]): Active
- viability at 0.05 µM (NCI-H2228 [5]): 76.1%
- viability at 0.05 µM (NCI-H2228 [6]): 10.1%
- Activity (NCI-H2228 [7]): 0.17%
- Activity (NCI-H2228 [8]): 9.56%
- Activity (NCI-H2228 [9]): Active
- Activity (NCI-H2228 [10]): 8.19%
- Activity (NCI-H2228 [11]): 0.22%
- viability at 0.005 µM (NCI-H2228 [12]): 83.2%
- Activity (NCI-H2228 [13]): 82.13%
- Activity (NCI-H2228 [14]): 77.5%
- viability at 0.005 µM (NCI-H2228 [15]): 77%
- IC50 (BaF3): 8.11 nM
- Activity (NCI-H2228 [16]): 20.22%
- Activity (NCI-H2228 [17]): Active
- Activity (NCI-H2228 [18]): 37.1%
- Activity (NCI-H2228 [19]): 7.02%

Reference: ChEMBL document CHEMBL4823286, “Synthesis and evaluation of novel 2,4-diaminopyrimidines bearing a sulfoxide moiety as anaplastic lymphoma kinase (ALK) inhibition agents” (Bioorg Med Chem Lett, 2021)
